Experimental data collected from several papers.
Each line is one published result; the experiments were not run side by side.
Cell line: DU-145
Effect on: cell growth or viability

CCOc1c(OC)cc(CN2CCc3cc(OS(N)(=O)=O)c(OC)cc3C2)cc1OC  GI50 (WST-1; 96 h): 0.1 µM
COc1ccc(C(=O)/C=C/c2cccnc2)cc1S(N)(=O)=O  GI50 (SRB; 48 h): 11.2 µM
COc1cc2c(cc1O)CCN(Cc1cccc(NS(C)(=O)=O)c1)C2  GI50 (WST-1; 96 h): > 100 µM
COc1cc2c(cc1O)CCN(Cc1cc(Br)c(OC)c(OC)c1)C2  GI50 (WST-1; 96 h): 0.3 µM
COc1ccc(C(=O)/C=C/c2cccc(Br)c2)cc1S(N)(=O)=O  GI50 (SRB; 48 h): 3.6 µM
Cc1cc(C)n(C(=S)[S][Au][PH](CCCCCC[PH]([Au][S]C(=S)n2nc(C)cc2C)(c2ccccc2)c2ccccc2)(c2ccccc2)c2ccccc2)n1  GI50: 0.633 µM
COc1ccc(OC)c(CN2CCc3cc(OS(N)(=O)=O)c(OC)cc3C2)c1  GI50 (WST-1; 96 h): 2.61 µM
CCOc1cc(CN2CCc3cc(OS(N)(=O)=O)c(OC)cc3C2)cc(OCC)c1OCC  GI50 (WST-1; 96 h): 8.5 µM
COc1ccc(C(=O)/C=C/c2cccc(Cl)c2Cl)cc1S(N)(=O)=O  GI50 (SRB; 48 h): 2.9 µM
COc1ccc(-c2ccc(-c3ccc(C(=N)N)nc3)s2)cc1  GI50: 1.77 µM
COc1cc2c(cc1O)CCN(Cc1cccc(OC)c1OC)C2  GI50 (WST-1; 96 h): > 100 µM
COc1ccccc1/C=C/C(=O)c1ccc(OC)c(S(N)(=O)=O)c1  GI50 (SRB; 48 h): 3.2 µM
COc1cc2c(cc1O)CCN(C(=O)c1cc(OC)c(OC)c(OC)c1)C2  GI50 (WST-1; 96 h): 0.921 µM
COc1cc2c(cc1O)CCN(Cc1cc(Cl)c(OC)c(OC)c1)C2  GI50 (WST-1; 96 h): 0.9 µM
COc1cccc(C(=O)N2CCc3cc(O)c(OC)cc3C2)c1  GI50 (WST-1; 96 h): 31.3 µM
COc1ccc(-c2ccc(-c3ccc(C(=N)N)nc3)s2)cc1Cl  GI50: 1.77 µM
CCc1cc(CN2CCc3cc(O)c(OC)cc3C2)cc(CC)c1CC  GI50 (WST-1; 96 h): 63 µM
COc1ccc(C(=O)/C=C/c2cccc(Cl)c2)cc1S(N)(=O)=O  GI50 (SRB; 48 h): 3.6 µM
COc1cccc(S(=O)(=O)N2CCc3cc(OS(N)(=O)=O)c(OC)cc3C2)c1  GI50 (WST-1; 96 h): 56.7 µM
